Results as given in ChEMBL document CHEMBL1134480, “Antiplasmodial activity and cytotoxicity of bis-, tris-, and tetraquinolines with linear or cyclic amino linkers” (J Med Chem, 2001).

Key:
Mus musculus [1] = species on record: Mus musculus; test: In vitro cytotoxic activity against mouse peritoneal macrophages at a concentration 2 uM; Non-toxic; format: functional
MRC5 [2] = test: Cytotoxicity against MRC-5 cells at concentration 8 uM; format: functional; settings: Homo sapiens
Summary of the method: (§1)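 MRC-5 human embryonic lung diploid cells were seeded at 5000 per well. After 24 h the cells were washed and exposed to 2-fold drug dilutions in RPMI + 5% FCS, with final DMSO below 0.5%. Incubation was 7 days at 37 °C in 5% CO2. Viability was read by MTT absorbance at 540 nm.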

MRC5 [3] = test: Cytotoxicity against MRC-5 cells at concentration 32 uM; format: functional; settings: Homo sapiens; summary of the method: as §1
MRC5 [4] = test: Cytotoxicity against MRC-5 cells at concentration 1 uM; format: functional; settings: Homo sapiens; summary of the method: as §1
Plasmodium falciparum [5] = test: In vitro growth inhibition of Plasmodium falciparum FcB1R; format: functional, organism-based
Summary of the method: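 Asynchronous P. falciparum cultures were grown in human erythrocytes at 0.5% parasitemia and 1% hematocrit. They were exposed to serial drug dilutions, with DMSO ≤0.1%, for 24 h at 37 °C before adding 0.5 µCi [3H]hypoxanthine per well. Inhibition was measured as incorporated radioactivity versus drug-free controls on the same plate. IC50 came from concentration–response curves, reported as mean ± SD of three independent experiments; FcB1R used several experiments.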

MRC5 [6] = test: Cytotoxicity against MRC-5 cells at concentration 0.5 uM; format: functional; settings: Homo sapiens; summary of the method: as §1
Mus musculus [7] = species on record: Mus musculus; test: In vitro cytotoxic activity against mouse peritoneal macrophages at a concentration 8 uM; Non-toxic; format: functional
[8] = In vitro cytotoxic activity against mouse peritoneal macrophages at a concentration 8 uM; Toxic; format: toxicity
[9] = In vitro cytotoxic activity against mouse peritoneal macrophages at a concentration 32 uM; Toxic; format: toxicity
[10] = In vitro cytotoxicity against mouse peritoneal macrophages at concentration 32 uM; Toxic; format: toxicity
Plasmodium falciparum [11] = test: In vitro growth inhibition of Plasmodium falciparum F32; format: functional, organism-based
Plasmodium falciparum [12] = test: In vitro growth inhibition of Plasmodium falciparum W2; format: functional, organism-based
Plasmodium falciparum [13] = test: In vitro growth inhibition of Plasmodium falciparum D6; format: functional, organism-based

| Structure (SMILES) | Cytotoxicity (Mus musculus [1]) | cytotoxicity at 8 µM (MRC5 [2]) [%] | cytotoxicity at 32 µM (MRC5 [3]) [%] | cytotoxicity at 1 µM (MRC5 [4]) [%] | IC50 (Plasmodium falciparum [5]) [nM] | cytotoxicity at 0.5 µM (MRC5 [6]) [%] | Cytotoxicity (Mus musculus [7]) | Cytotoxicity [8] | Cytotoxicity [9] | Cytotoxicity [10] | IC50 (Plasmodium falciparum [11]) [nM] | IC50 (Plasmodium falciparum [12]) [nM] | IC50 (Plasmodium falciparum [13]) [nM] |
| --- | --- | --- | --- | --- | --- | --- | --- | --- | --- | --- | --- | --- | --- |
| N=C(N)NCCC(=O)N1CCN(c2ccnc3cc(Cl)ccc23)CCN(c2ccnc3cc(Cl)ccc23)CC1 | Not toxic | 0 | 0 | 0 | > 1000 | 0 | Not toxic |  |  |  |  |  |  |
| CC(N)C(=O)N1CCN(c2ccnc3cc(Cl)ccc23)CCN(c2ccnc3cc(Cl)ccc23)CC1 (stereo not given) | Not toxic | 0 | 88 | 0 | 228 | 0 |  | Toxic | Toxic |  |  |  |  |
| O=C(O)CCC(=O)N1CCN(c2ccnc3cc(Cl)ccc23)CCN(c2ccnc3cc(Cl)ccc23)CC1 | Not toxic | 0 | 0 | 1 | > 1000 | 0 | Not toxic |  |  |  |  |  |  |
| O=C(CCCOCc1ccccc1)N1CCN(c2ccnc3cc(Cl)ccc23)CCN(c2ccnc3cc(Cl)ccc23)CC1 | Not toxic | 0 | 14 | 0 | 1000 | 0 | Not toxic |  |  | Toxic |  |  |  |
| Clc1ccc2c(NCCN(CCNc3ccnc4cc(Cl)ccc34)Cc3ccnc4ccccc34)ccnc2c1 | Not toxic | 0 | 0 | 0 | > 1000 | 0 | Not toxic |  |  |  |  |  |  |
| CC(C)(C)OC(=O)NCCC(=O)N1CCN(c2ccnc3cc(Cl)ccc23)CCN(c2ccnc3cc(Cl)ccc23)CC1 | Not toxic | 0 | 100 | 0 | > 1000 | 0 | Not toxic |  |  | Toxic |  |  |  |
| Clc1ccc2c(N3CCNCCNCC3)ccnc2c1 | Not toxic | 0 | 0 | 0 | > 1000 | 0 | Not toxic |  |  |  |  |  |  |
| O=C(CNCC(=O)N1CCN(c2ccnc3cc(Cl)ccc23)CCN(c2ccnc3cc(Cl)ccc23)CC1)N1CCN(c2ccnc3cc(Cl)ccc23)CCN(c2ccnc3cc(Cl)ccc23)CC1 | Not toxic | 0 | 0 | 0 | 103 | 0 | Not toxic |  |  |  |  |  |  |
| NC(=O)CCC(=O)N1CCN(c2ccnc3cc(Cl)ccc23)CCN(c2ccnc3cc(Cl)ccc23)CC1 | Not toxic | 0 | 0 | 0 | 980 | 0 | Not toxic |  |  |  |  |  |  |
| NCCC(=O)N1CCN(c2ccnc3cc(Cl)ccc23)CCN(c2ccnc3cc(Cl)ccc23)CC1 | Not toxic | 0 | 0 | 0 | > 1000 | 0 | Not toxic |  |  |  |  |  |  |
| O=C(CCCCN1CCCCC1)N1CCN(c2ccnc3cc(Cl)ccc23)CCN(c2ccnc3cc(Cl)ccc23)CC1 | Not toxic | 92 | 92 | 0 | 132 | 0 |  | Toxic | Toxic |  |  |  |  |
| O=C(CCCC(=O)N1CCN(c2ccnc3cc(Cl)ccc23)CCN(c2ccnc3cc(Cl)ccc23)CC1)N1CCNCCNCC1 | Not toxic | 0 | 0 | 0 | > 1000 | 0 | Not toxic |  |  |  |  |  |  |
| O=C(CCC(=O)N1CCN(c2ccnc3cc(Cl)ccc23)CCN(c2ccnc3cc(Cl)ccc23)CC1)N1CCN(c2ccnc3cc(Cl)ccc23)CCN(c2ccnc3cc(Cl)ccc23)CC1 | Not toxic | 0 | 0 | 0 | 38.1 | 0 | Not toxic |  |  |  | 23.7 | 29.5 | 21.9 |
| O=C(CCCO)N1CCN(c2ccnc3cc(Cl)ccc23)CCN(c2ccnc3cc(Cl)ccc23)CC1 | Not toxic | 0 | 0 | 0 | 930 | 0 | Not toxic |  |  |  |  |  |  |
| NCCN(CCNc1ccnc2cc(Cl)ccc12)CCNc1ccnc2cc(Cl)ccc12 | Not toxic | 0 | 51 | 0 | 606 | 0 | Not toxic |  |  |  |  |  |  |
| O=C(c1ccc(C(=O)N2CCN(c3ccnc4cc(Cl)ccc34)CCN(c3ccnc4cc(Cl)ccc34)CC2)cc1)N1CCN(c2ccnc3cc(Cl)ccc23)CCN(c2ccnc3cc(Cl)ccc23)CC1 | Not toxic | 0 | 0 | 0 | 266 | 0 | Not toxic |  |  |  |  |  |  |
| O=C(O)CCCC(=O)N1CCN(c2ccnc3cc(Cl)ccc23)CCN(c2ccnc3cc(Cl)ccc23)CC1 | Not toxic | 0 | 0 | 0 | 940 | 0 | Not toxic |  |  |  |  |  |  |
| O=C(CCCC(=O)N1CCN(c2ccnc3cc(Cl)ccc23)CCN(c2ccnc3cc(Cl)ccc23)CC1)N1CCNCCN(c2ccnc3cc(Cl)ccc23)CC1 | Not toxic | 0 | 0 | 0 | 275 | 0 | Not toxic |  |  |  |  |  |  |
| CC(NC(=O)OC(C)(C)C)C(=O)N1CCN(c2ccnc3cc(Cl)ccc23)CCN(c2ccnc3cc(Cl)ccc23)CC1 (stereo not given) | Not toxic | 0 | 0 | 0 | 463 | 0 | Not toxic |  |  |  |  |  |  |
| O=C(CCCCCCCCCCC(=O)N1CCN(c2ccnc3cc(Cl)ccc23)CCN(c2ccnc3cc(Cl)ccc23)CC1)N1CCN(c2ccnc3cc(Cl)ccc23)CCN(c2ccnc3cc(Cl)ccc23)CC1 | Not toxic | 0 | 0 | 0 | 79.1 | 0 | Not toxic |  |  |  | 133 | 180 | 123 |
